Measurements as given in ChEMBL document CHEMBL4673308, “Synthesis and evaluation of new dinitrobenzamide mustards in human prostate cancer” (Bioorg Med Chem Lett, 2021).

Assays:
[1] = system: PC-3; assay: Cytotoxicity against human PC-3 cells assessed as reduction in cell viability preincubated for 4 hrs in hypoxia and further incubated for 5 days in fresh medium by SRB assay; type: functional, cell-based
[2] = Selectivity index, ratio of IC50 for human PC-3 cells under normoxic condition to IC50 human PC-3 cells under hypoxia condition incubated for 2 hrs followed by washed with fresh media incubated for 3 days by alamar blue assay; type: functional
In short: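 PC-3 hypoxia selectivity is the IC50 in air divided by the IC50 under N2. Both come from the 2 h exposure, wash, 3-day normoxic incubation and alamarBlue viability readout.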

[3] = system: DU-145; assay: Cytotoxicity against human DU145 cells assessed as reduction in cell viability incubated for 2 hrs under hypoxic condition followed washed with fresh media incubated for 3 days by alamar blue assay; type: functional, cell-based
In short: (§1)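 Cells exposed to the mustards across a concentration range for 2 h under hypoxia (N2) or normoxia (air), then washed and incubated 3 days under normoxia. Viability was read with alamarBlue, and IC50 is reported as mean ± SEM.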

[4] = system: DU-145; assay: Cytotoxicity against human DU145 cells assessed as reduction in cell viability incubated for 2 hrs under normoxic condition followed by washed with fresh media incubated for 3 days by alamar blue assay; type: functional, cell-based; in short: as §1
[5] = system: PC-3; assay: Cytotoxicity against human PC-3 cells assessed as reduction in cell viability incubated for 2 hrs under normoxic condition followed by washed with fresh media incubated for 3 days by alamar blue assay; type: functional, cell-based; in short: as §1
[6] = system: PC-3; assay: Cytotoxicity against human PC-3 cells assessed as reduction in cell viability incubated for 2 hrs under hypoxic condition followed by washed with fresh media incubated for 3 days by alamar blue assay; type: functional, cell-based; in short: as §1
[7] = Lipophilicity, logD of compound at pH 7.4 by microscale shake flask method; type: physicochemical; conditions: buffer
In short: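 Distribution coefficient measured at pH 7.4 and reported as mean ± SEM from two or more independent experiments, each in triplicate.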

SMILES | IC50 [1] [µM] | Ratio IC50 [2] | IC50 [3] [µM] | IC50 [4] [µM] | IC50 [5] [µM] | IC50 [6] [µM] | logD [7]
CS(=O)(=O)OCCN(CCBr)c1c(C(=O)NCCO)cc([N+](=O)[O-])cc1[N+](=O)[O-] | 7.3 | 6.7 | 78 | 210 | 320 | 48 | 0.8
CS(=O)(=O)OCCN(CCBr)c1c(C(=O)NCCC(=O)O)cc([N+](=O)[O-])cc1[N+](=O)[O-] | – | 10 | 56 | 326 | 417 | 41 | -0.71
Cc1ccc(S(=O)(=O)OCCN(CCBr)c2c(C(=O)NCCC(=O)O)cc([N+](=O)[O-])cc2[N+](=O)[O-])cc1 | – | 11 | 54 | 363 | 460 | 42 | 1.03
O=C(NCCO)c1cc([N+](=O)[O-])cc([N+](=O)[O-])c1N(CCBr)CCBr | – | 7.4 | 80 | 177 | 193 | 26 | 1.7
Cc1ccc(S(=O)(=O)OCCN(CCBr)c2c(C(=O)NCCO)cc([N+](=O)[O-])cc2[N+](=O)[O-])cc1 | – | 3.9 | 28 | 108 | 146 | 37 | 0.95
O=C(NCCO)c1cc([N+](=O)[O-])cc([N+](=O)[O-])c1N(CCBr)CCOS(=O)(=O)C(F)(F)F | – | 5.8 | 51 | 470 | 245 | 42 | 0.33
O=C(O)CCNC(=O)c1cc([N+](=O)[O-])cc([N+](=O)[O-])c1N(CCBr)CCOS(=O)(=O)C(F)(F)F | – | 3.9 | 68 | 480 | 350 | 90 | 0.15
O=C(O)CCNC(=O)c1cc([N+](=O)[O-])cc([N+](=O)[O-])c1N(CCBr)CCBr | – | 6.5 | 47 | 413 | 490 | 75 | 0.42
